Results collected from several papers.
Each line is one published result; the experiments were not run side by side.
Organism: Trypanosoma brucei
Observed: parasite growth

| SMILES | test | system | conditions | endpoint | value |
| --- | --- | --- | --- | --- | --- |
| OC1c2ccccc2CCc2ccccc21 |  |  |  | EC50 | 51.3 µM |
| Nc1nccc(C#Cc2cncnc2Nc2ccc(OCc3cccc(F)c3)c(Cl)c2)n1 |  |  |  | EC50 | 3.16 µM |
| CN(Cc1cnc2nc(N)nc(N)c2n1)c1ccc(C(=O)N2CCCCC2)cc1 | resazurin |  | 10 µM, 72 h | inhibition | 48% |
| Cc1nn(C)c2cc(N(C)c3ccnc(Nc4cccc(S(N)(=O)=O)c4)n3)ccc12 |  |  |  | EC50 | 0.316 µM |
| O=C(Cn1ccnc1[N+](=O)[O-])NCc1ccccc1 |  |  |  | IC50 | 96 µM |
| COc1ccc(Oc2ccc(CNCc3cnc4nc(N)nc(N)c4n3)cc2)cc1 | resazurin |  | 10 µM, 72 h | inhibition | 31% |
| CS(=O)(=O)CCNCc1ccc(-c2ccc3ncnc(Nc4ccc(OCc5cccc(F)c5)c(C(F)(F)F)c4)c3c2)o1 |  |  |  | EC50 | 2 µM |
| Cc1ccc2nc(-c3ccc(F)c(F)c3)c(CN3CCC(Cc4ccccc4)CC3)n2c1 |  |  | 48 h | EC90 | 18.1 µM |
| COc1ccc(C(=O)Nc2ccc(NC(=N)N)c(OCc3cc(OC)ccc3OC)c2)cc1 |  |  |  | IC50 | 0.8 µM |
| Cc1ccc2nc(-c3ccc(F)c(F)c3)c(CN3CCN(C4CCCCC4)CC3)n2c1 |  |  | 48 h | EC50 | > 20 µM |
| NS(=O)(=O)c1ccc(Nc2cc(-c3ccc(O)c(F)c3)n[nH]2)cc1 |  |  |  | EC50 | 6.31 µM |
| CN(C)CCCN1c2ccccc2Sc2ccc(Cl)cc21 |  |  | blood stage | EC50 | 4.21 µM |
| Cc1c2ccc(N(C)c3ccnc(Nc4cccc(S(N)(=O)=O)c4)n3)cc2nn1C |  |  |  | EC50 | 5.01 µM |
| ClCCOC1c2ccccc2CCc2ccccc21 |  |  |  | EC50 | 27.9 µM |
| NNC(=O)CN1C(=O)CNC2(C1=O)C1CC3CC(C1)CC2C3 (stereo not shown) |  |  | pH 7.4, blood stage | IC50 | 118 µM |
| CS(=O)(=O)CCNCc1cc(-c2cc3c(Nc4ccc(OCc5cccc(F)c5)c(Cl)c4)ncnc3s2)cs1 |  |  |  | EC50 | 0.794 µM |

| SMILES | test | system | conditions | endpoint | value |
| --- | --- | --- | --- | --- | --- |
| Nc1nc(N)c2nc(CNc3ccc(C(=O)N4CCC(C(=O)O)CC4)cc3)cnc2n1 | resazurin |  | 10 µM, 72 h | inhibition | 8% |
| C[C@@H](Oc1cc(-n2cnc3ccc(OCC4CCN(C)CC4)cc32)sc1C(N)=O)c1ccccc1Cl |  |  |  | EC50 | 0.0158 µM |
| N=C(N)c1ccc(OCCCCCOc2ccc(C(=N)N)cc2)cc1 | resazurin | RHODESIENSE STIB900 |  | IC50 | 0.0018 µM |
| N=C(N)c1ccc(OCCCCCOc2ccc(C(=N)N)cc2)cc1 |  |  |  | EC50 | 0.00124 µM |
| O=C(Nc1ccc2c(c1)B(O)OC2)Nc1ccc(F)c(C(F)(F)F)c1 |  | RHODESIENSE STIB900 |  | IC50 | 0.52 µM |
| Nc1nc(N)c2nc(CNc3cccc4ccccc34)cnc2n1 | resazurin |  | 10 µM, 72 h | inhibition | 31% |
| Cc1ccc2nc(-c3ccc(Cl)cc3)cn2c1 |  |  | 48 h | EC50 | 10.4 µM |
| CCCOC(=O)C1CCN(C(=O)c2ccc(N(C)Cc3cnc4nc(N)nc(N)c4n3)cc2)CC1 | resazurin |  | 10 µM, 72 h | inhibition | 51% |
| CONC(=O)CN1C(=O)CNC2(C1=O)C1CC3CC(C1)CC2C3 (stereo not shown) |  |  | pH 7.4, blood stage | IC50 | 542 µM |
| C#CCN(Cc1cnc2nc(N)nc(N)c2n1)c1ccc(C(=O)N2CCC(C(=O)OC)CC2)cc1 | resazurin |  | 10 µM, 72 h | inhibition | 23% |
| O=C(Nc1ccnc(C(F)(F)F)c1)Nc1cccc2c1OC(F)(F)O2 |  | RHODESIENSE STIB900 |  | IC50 | 14 µM |
| COC(=O)C1CCN(C(=O)c2ccc(N(CCO)Cc3cnc4nc(N)nc(N)c4n3)cc2)CC1 | resazurin |  | 10 µM, 72 h | inhibition | 9% |
| Cc1ccc(C(=O)Nc2ccc(S(=O)(=O)O)c3cc(S(=O)(=O)O)cc(S(=O)(=O)O)c23)cc1NC(=O)c1cccc(NC(=O)Nc2cccc(C(=O)Nc3cc(C(=O)Nc4ccc(S(=O)(=O)O)c5cc(S(=O)(=O)O)cc(S(=O)(=O)O)c45)ccc3C)c2)c1 | resazurin | RHODESIENSE |  | IC50 | 0.05 µM |
| COC(=O)C1CCN(C(=O)Cc2ccc(NCc3cnc4nc(N)nc(N)c4n3)cc2)CC1 | resazurin |  | 10 µM, 72 h | inhibition | 23% |
| COc1cc2c(cc1Nc1nc(N3CCc4ccccc43)c3cc[nH]c3n1)N(C(=O)CN(C)C)CC2 |  |  |  | EC50 | 0.1 µM |
